{"source": "ChEMBL document CHEMBL1135550", "about": "“Highly potent geminal bisphosphonates. From pamidronate disodium (Aredia) to zoledronic acid (Zometa)” (J Med Chem, 2002)", "key": {"[1]": {"species_on_record": "Rattus norvegicus", "test": "Effective dose for increased serum urea level rats after a treatment period of 1 hr in renal tolerability model", "assay_type": "functional"}, "[2]": {"species_on_record": "Rattus norvegicus", "test": "Effective dose for increased mucosal permeability of perfused ileal loop in rats after a treatment period of 2 hr in intestinal tolerability model", "assay_type": "functional"}, "[3]": {"test": "Therapeutic ratio comparing nephrotoxic potential versus bone antiresorptive potency ( reciprocal of ED50 (TPTX assay) / the total urinary malate dehydrogenase excretion)", "assay_type": "ADME", "conditions": "urine; read-out: Therapeutic ratio", "outline": "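Ratio = (1/TPTX ED50 in mg/kg) ÷ total urinary malate dehydrogenase units, pooled from eight 24-h urine collections after starting repeated sc dosing. ED50 model: young male rats (130-150 g), thyroparathyroidectomized, 4-day recovery; rats with fasting serum Ca above 1.88 mM excluded; groups of 5. Days 5-8: 1,25(OH)2D3 125 pmol/kg sc plus graded sc bisphosphonate. ED50 = dose halving the hypercalcemia (total serum calcium).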"}, "[4]": {"species_on_record": "Rattus norvegicus", "test": "Effective dose for increased cancellous bone calcium in young interact rats after a treatment period of 10 days", "assay_type": "functional", "conditions": "240 h"}, "[5]": {"species_on_record": "Mus musculus", "test": "Inhibition of bone resorption in the calvaria assay of mouse", "assay_type": "functional"}, "[6]": {"system": "Rattus norvegicus", "test": "Effective dose after subcutaneous administration to TPTX rats for 50% reduction of hypercalcemia", "assay_type": "functional", "conditions": "sc", "outline": "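Young male rats (130-150 g) were thyroparathyroidectomized and allowed 4 days to recover, then fasting serum was sampled. Animals with serum Ca above 1.88 mM were discarded, and the rest were randomized into groups of 5. On days 5-8, 1,25(OH)2D3 (125 pmol/kg sc) was given with graded sc doses of bisphosphonate, and total serum calcium was measured. ED50 is the sc dose halving the hypercalcemia.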"}, "[7]": {"species_on_record": "Rattus norvegicus", "test": "Effective dose for increased radiographic bone density in young interact rats after a treatment period of 10 days", "assay_type": "functional", "conditions": "240 h"}, "[8]": {"species_on_record": "Mus musculus", "test": "Inhibition of mineralization in the calvaria assay of mouse", "assay_type": "functional", "outline": "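In vitro mineralization assay in mouse calvaria cultures. The read-out is calcium incorporation into the calvaria.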"}, "[9]": {"test": "Ratio of calvaria mineralization to calvaria bone resorption", "assay_type": "functional"}, "[10]": {"species_on_record": "Rattus norvegicus", "test": "Effective dose for increased cancellous bone area in young interact rats after a treatment period of 10 days", "assay_type": "functional", "conditions": "240 h"}, "[11]": {"species_on_record": "Rattus norvegicus", "test": "Effective dose for increased urinary excretion of MDH in rats after a treatment period of 14 days in renal tolerability model", "assay_type": "functional, Urine"}, "[12]": {"species_on_record": "Rattus norvegicus", "test": "Effective dose for increased cancellous bone hydroxy proline in young interact rats after a treatment period of 10 days", "assay_type": "functional", "conditions": "240 h"}}}
{"smiles": "NCCC(O)(P(=O)(O)O)P(=O)(O)O", "note": "[PAMIDRONIC ACID]", "values": [{"measurement": "ED100", "setting": "[1]", "value": 11, "unit": "mg/kg"}, {"measurement": "NOL", "setting": "[2]", "value": 10, "unit": "mM"}, {"measurement": "selectivity ratio", "setting": "[3]", "value": 1.2}, {"measurement": "ED50", "setting": "[4]", "value": 0.0227, "unit": "mg/kg"}, {"measurement": "IC50", "setting": "[5]", "value": 0.2, "unit": "µM"}, {"measurement": "ED50", "setting": "[6]", "value": 0.061, "unit": "mg/kg"}, {"measurement": "ED50", "setting": "[7]", "value": 0.39, "unit": "mg/kg"}, {"measurement": "IC50", "setting": "[8]", "value": 100, "unit": "µM"}, {"measurement": "Ratio", "setting": "[9]", "value": 500}, {"measurement": "ED50", "setting": "[10]", "value": 0.0071, "unit": "mg/kg"}, {"measurement": "NOL", "setting": "[11]", "value": 0.1, "unit": "mg/kg"}, {"measurement": "ED50", "setting": "[12]", "value": 0.21, "unit": "mg/kg"}]}
